ChEMBL document CHEMBL3046184, “New analogues of (E)-β-farnesene with insecticidal activity and binding affinity to aphid odorant-binding proteins” (J Agric Food Chem, 2011)
Active and inactive are the calls of the source. The calls are words filed in the database; no cut-off is given here.

What was measured:
[1] = molecular target: T1, Odorant-binding protein 3 (Acyrthosiphon pisum) (UniProt C1KUY3); assay: Displacement of fluorescent probe 1-NPN from Acyrthosiphon pisum (pea aphid) recombinant OBP3 by competitive binding assay
T1 sequence (whole entry): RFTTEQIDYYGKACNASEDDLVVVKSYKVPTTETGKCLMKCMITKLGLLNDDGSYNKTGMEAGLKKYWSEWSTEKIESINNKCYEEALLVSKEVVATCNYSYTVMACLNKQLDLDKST
Method in brief: (§1)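 Recombinant A. pisum OBP and the probe 1-NPN were each at 2 μM in 50 mM Tris-HCl, titrated with competitor to 2-16 μM final. Excitation was at 337 nm, with emission recorded at 380-450 nm and intensity read at the maximum (406-409 nm). The IC50 was taken as the concentration halving initial fluorescence, and Ki = IC50/(1+[1-NPN]/K1-NPN) using free 1-NPN.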

[2] = test system: Aphis gossypii; assay: Insecticidal activity against 3 day old Aphis gossypii (cotton aphid) in compound treated cabbage leaves at 600 microg/mL at 24 to 26 degC for 24 hr; type: functional, organism-based
Method in brief: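 Compound was dissolved in acetone/methanol/water (1:1:18). Cabbage leaves (~5 cm) bearing aphids were dipped for 5 s and air-dried, then held in Petri dishes. Dead aphids were counted. Solvent served as the negative control and thiacloprid as the positive reference.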

[3] = molecular target: T2, Odorant-binding protein 1 (Acyrthosiphon pisum) (UniProt C1KUY1); assay: Displacement of fluorescent probe 1-NPN from Acyrthosiphon pisum (pea aphid) recombinant OBP1 by competitive binding assay; method in brief: as §1
T2 sequence (whole entry): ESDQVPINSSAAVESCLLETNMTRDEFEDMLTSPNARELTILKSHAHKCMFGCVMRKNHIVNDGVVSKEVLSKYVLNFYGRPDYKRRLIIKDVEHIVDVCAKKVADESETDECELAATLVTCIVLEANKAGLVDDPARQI

[4] = Displacement of fluorescent probe 1-NPN from Acyrthosiphon pisum (pea aphid) recombinant OBP2 by competitive binding assay

SMILES	Activity [1]	Activity [2]	Activity [3]	Activity [4]
CC(C)=CCC/C(C)=C/COC(=O)c1cc(C)nn1C(C)(C)C	Active	–	–	–
CC(C)=CCC/C(C)=C/COC(=O)c1ccc(Br)cc1	Active	Active	Active	Active
CC(C)=CCC/C(C)=C/COC(=O)c1c(F)cccc1F	Active	–	Active	Active
CC(C)=CCC/C(C)=C/COC(=O)c1cc(C(C)C)nn1-c1ccc([N+](=O)[O-])cc1	Active	–	Active	Active
CCCc1cc(C(=O)OC/C=C(\C)CCC=C(C)C)n(C(C)(C)C)n1	Active	–	–	–
CC(C)=CCC/C(C)=C/COC(=O)c1cc(-c2ccccc2)nn1-c1ccccc1	–	Active	–	–
CC(C)=CCC/C(C)=C/COC(=O)c1cc(-c2ccccc2)nn1-c1ccc([N+](=O)[O-])cc1	Active	–	Active	Active
N#C/N=C1\SCCN1Cc1ccc(Cl)nc1	Active	–	–	–
CC(C)=CCC/C(C)=C/COC(=O)c1cc(-c2ccccc2)nn1C(C)(C)C	–	Active	–	–
CC(C)=CCC/C(C)=C/COC(=O)c1cc(C(C)C)nn1C(C)(C)C	Active	–	–	–
